{"source": "paper PMC3142331", "about": "(Molecular cell, 2011)", "key": {"[1]": {"system": "Mce F367N", "test": "fluorescence polarization binding", "parameters": "species or system mouse", "conditions": "pH 7.0, 23°C; versus wild-type", "in_short": "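N-terminally fluorescein-labelled 11-aa CTD peptide (phosphorylated at central Ser2 and Ser5) was titrated with increasing concentrations of E. coli-expressed recombinant Mce protein, wild-type or mutant. Polarization was read at 23°C, pH 7.0, and Kd was derived from the binding curves. Three independent experiments were run in triplicate; error is one standard deviation.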"}, "[2]": {"biological_target": "Mce-V372Y/C383Y (Mus musculus, UniProt O55236, C383Y/V372Y)", "sequence (O55236 227-567 V372Y/C383Y)": "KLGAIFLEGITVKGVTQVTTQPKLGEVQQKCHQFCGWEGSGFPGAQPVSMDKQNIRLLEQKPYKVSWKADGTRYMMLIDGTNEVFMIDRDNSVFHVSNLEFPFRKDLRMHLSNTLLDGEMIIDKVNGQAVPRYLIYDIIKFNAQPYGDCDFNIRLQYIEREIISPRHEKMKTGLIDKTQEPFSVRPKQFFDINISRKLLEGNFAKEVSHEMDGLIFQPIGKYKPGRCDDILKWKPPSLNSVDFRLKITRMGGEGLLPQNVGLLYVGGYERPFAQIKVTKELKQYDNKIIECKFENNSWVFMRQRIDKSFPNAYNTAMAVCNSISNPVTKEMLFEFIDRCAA", "test": "fluorescence polarization binding", "conditions": "pH 7.0, 23°C"}}, "data": [{"smiles": "C[C@@H](O)[C@H](NC(=O)[C@@H]1CCCN1C(=O)[C@H](CO)NC(=O)c1ccc2c(c1)C(=O)OC21c2ccc(O)cc2Oc2cc(O)ccc21)C(=O)N[C@@H](COP(=O)(O)O)C(=O)N1CCC[C@H]1C(=O)N[C@@H](CO)C(=O)N[C@@H](Cc1ccc(O)cc1)C(=O)N[C@@H](COP(=O)(O)O)C(=O)N1CCC[C@H]1C(=O)N[C@H](C(=O)N[C@@H](CO)C(=O)O)[C@@H](C)O", "note": "[Fluor-S2P3T4S5PP6S7Y1S2PP3T4S5]", "values": [{"measurement": "effect of mutation on binding", "setting": "[1]", "result": "No effect in binding was observed"}, {"measurement": "increase in Kd compared to wild-type Mce", "setting": "[2]", "result": 4, "unit": "fold"}]}]}
